Screens (PubChem BioAssay)
MBD2 DNA inh: blocks human MBD2 binding to methylated DNA. AID 686964. TR-FRET, MBD2 binding to methylated oligonucleotide. inhibition, % at 4.4 µM. 0.31% of 370,000 active. Q9UBB5; in the data active = inhibition above about 13%
SIAE primary: human SIAE inhibition, primary screen | Q9HAT2 | SIAE FP-Rh probe binding, fluorescence polarization | inhibition, % at 9.66 µM | 0.69% of 370,000 active | AID 1053197;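 active = inhibition above a cutoff: mean of compounds within the control limits plus 3 SD of those, cut at about 17% in these data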
TDP2 absorb: TDP2 (human) inhibition, absorbance primary screen; inhibition, % at 12.8 µM; AID 720702; 0.34% of 370,000 active; recombinant TDP2, T5PNP hydrolysis, p-nitrophenol absorbance 415 nm; O95551;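 active = inhibition above the mean of all tested compounds plus 3 SD, set per campaign, cut at about 25% in these data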
Target sequence (O95551 whole entry, looked up): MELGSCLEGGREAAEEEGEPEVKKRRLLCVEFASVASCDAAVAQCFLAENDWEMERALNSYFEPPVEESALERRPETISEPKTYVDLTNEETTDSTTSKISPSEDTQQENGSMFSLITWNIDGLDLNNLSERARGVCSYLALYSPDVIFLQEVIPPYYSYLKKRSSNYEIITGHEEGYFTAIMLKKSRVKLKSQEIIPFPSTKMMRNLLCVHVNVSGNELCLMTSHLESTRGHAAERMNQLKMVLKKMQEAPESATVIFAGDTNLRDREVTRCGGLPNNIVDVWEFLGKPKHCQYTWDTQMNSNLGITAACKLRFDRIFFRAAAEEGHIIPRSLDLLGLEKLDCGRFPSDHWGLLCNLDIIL
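Incubation: 2 h at 37 °C; Test system: recombinant human TDP2; Quantity: enzyme 120 nM; Read-out basis: percent inhibition; Medium: 50 mM Tris-HCl pH 7.5 with Mg2+, KCl, DTT, BSA; Repeats: single replicate; Compound: 12.8 µM single point, 1% DMSO; Signal: epi absorbance; Reagent: 5 mM T5PNP chromogenic substrate; Benchmarks: no-enzyme high, DMSO-plus-enzyme low.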
PRMT1 inh: PRMT1 (human) inhibition, primary screen; recombinant PRMT1, activity-based probe fluorescence polarization; 1.3% of 370,000 active; Q99873; inhibition, % at 2.79 µM;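 active = inhibition above about 21% made by adding two undisclosed values, limit read from the data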
LEDGF integ inh: blocks HIV-1 LEDGF/p75-dependent DNA integration | TR-FRET IN-LEDGF/p75 DNA integration, Eu/Cy5 | inhibition, % at 3.7 µM | 0.64% of 370,000 active;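 active = inhibition above the screen-wide mean plus 3 SD, cut at about 13% in these data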;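 also: signal is the Cy5 over europium emission ratio at 671 and 618 nm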
UHRF1 binding: human UHRF1 methylated DNA binding inhibitors | AID 687016 | inhibition, % at 4.4 µM | 0.75% of 370,000 active | Q96T88 | UHRF1 binding to methylated oligo, TR-FRET;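 also: UHRF1 SRA domain binding a hemimethylated CpG hairpin DNA probe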
UHRF1 ctr MBD2: counter-screen for MBD2 inhibitors: human UHRF1 methylated DNA binding inhibitors; shares compounds with MBD2 DNA inh; UHRF1 binding to methylated oligonucleotide, TR-FRET; inhibition, % at 4.4 µM; AID 720530; 25% of 1,000 active;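 also: UHRF1 SRA domain binding a labeled hemimethylated CpG hairpin DNA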
MBD2 confirm: confirmation of human MBD2-DBD methylated oligonucleotide binding inhibitors; shares compounds with MBD2 DNA inh; TR-FRET MBD2-DBD binding to methylated oligonucleotide; inhibition, % at 4.4 µM; 26% of 1,000 active; AID 720531; in the data active = inhibition above about 14%
Of the large screens only hits and unclear results are named; the others gave an inactive call (follow-up assays come after a bar, where shown). Most compounds without a hit are left out; they make up all but 3.3% or so of the library. Rule as the data show it, unless noted: active = inhibition above about 21%; inactive = the rest.

COc1ccc(NS(=O)(=O)c2ccc(SC)cc2)c(OC)c1	MBD2 DNA inh 17, UHRF1 binding 23 | UHRF1 ctr MBD2 inactive | MBD2 confirm inactive
CC(C)NC(=O)C(=O)NCC(c1ccc2c(c1)OCO2)N1CCOCC1 (stereo not drawn)	MBD2 DNA inh 14, UHRF1 binding 28 | UHRF1 ctr MBD2 inactive | MBD2 confirm inactive
C=CCn1c(=O)c2c(nc3n2CCCN3Cc2ccccc2)n(C)c1=O	MBD2 DNA inh 15, UHRF1 binding 25 | UHRF1 ctr MBD2 inactive | MBD2 confirm inactive
Cc1ccccc1Cn1cc(COC(=O)NCCc2ccccc2)nn1	none
COc1ccc(-c2c(Cc3ccccc3)nc(NC(=O)c3ccccc3)n2Cc2ccccc2)cc1	none
COc1cc(/C=N\Nc2nc3ccccc3[nH]2)cc(OC)c1OC	none
O=C(NC1CCCCCC1)C1CCC(CNS(=O)(=O)c2ccc(Br)s2)CC1 (stereo not drawn)	MBD2 DNA inh 13.8, UHRF1 binding 23.4 | UHRF1 ctr MBD2 inactive | MBD2 confirm inactive
O=C(CNS(=O)(=O)c1cccc2ccccc12)N1CCN(c2ncccn2)CC1	none
COc1ccc(NC(C)=O)cc1NC(=O)CSc1nnc(-c2ccncc2)n1C	none
COc1ccc(C(=O)CSc2nnc(-c3ccccc3)n2-c2ccc(Cl)cc2)cc1	none
CCCCn1c(SCC(=O)Nc2sc3c(c2C(N)=O)CCC3)nnc1-c1ccccc1	MBD2 DNA inh 13 | UHRF1 ctr MBD2 inactive | MBD2 confirm inactive
COc1ccc(CN2C(=O)c3cccnc3C2=O)cc1S(=O)(=O)N(C)Cc1ccco1	none
CCCCNC(=O)C1(C(=O)C2CC2)CC(c2ccccc2C(F)(F)F)=NO1 (stereo not drawn)	none
c1ccc(CN2CCN(Cc3c[nH]c4ccccc34)CC2)cc1	none
CCOC(=O)c1c(-c2cccs2)csc1N	none
O=C(N[C@H](C(=O)N1CCC[C@H]1C(=O)NCCc1ccccc1Cl)C1CCCCC1)c1cccs1	none
O=C(O)c1cccc(NC(=S)NC(=O)C(c2ccccc2)c2ccccc2)c1	MBD2 DNA inh 14 | UHRF1 ctr MBD2 inactive | MBD2 confirm inactive
COC(=O)C1CN(Cc2ccccc2)CCS(=O)(=O)N1Cc1ccc(C(F)(F)F)cc1 (stereo not drawn)	none
Cc1ccc(S(=O)(=O)N2CCCCC2)cc1NC(=O)COC(=O)C1CC1	none
Cc1cc(NS(=O)(=O)c2ccc(NC(=O)CSc3nnc(-c4cnccn4)n3-c3ccccc3)cc2)nc(C)n1	none
C=CCOc1ccc(/C=C2\SC(=S)N(NS(=O)(=O)c3ccc(C)cc3)C2=O)cc1	MBD2 DNA inh 13.5, UHRF1 binding 23.4 | UHRF1 ctr MBD2 inactive | MBD2 confirm inactive
CCCCn1nnnc1C(CCc1ccccc1)N1CCN(C/C=C/c2ccccc2)CC1 (stereo not drawn)	MBD2 DNA inh 15 | UHRF1 ctr MBD2 inactive | MBD2 confirm inactive
Cc1ccc(S(=O)(=O)NCC(=O)OCC(=O)c2ccc(S(=O)(=O)N3CCCCC3)cc2)cc1C	MBD2 DNA inh 25 | UHRF1 ctr MBD2 inactive | MBD2 confirm inactive
O=C(NCc1ccccc1)C(=O)NCC1COc2ccccc2O1 (stereo not drawn)	none
O=C(O)C1=CCC=CC1C(=O)O (stereo not drawn)	MBD2 DNA inh 17.3, UHRF1 binding 38.7 | UHRF1 ctr MBD2 52.3 | MBD2 confirm 20.2
Cc1ccc(Cc2c(-c3ccccc3)nc3cc(C)ccn23)cc1	MBD2 DNA inh 16.7, UHRF1 binding 26.9 | UHRF1 ctr MBD2 inactive | MBD2 confirm inactive
CCN(CC(=O)Nc1ccc2c(c1)OCCO2)CC(=O)Nc1ccc(C)c(S(=O)(=O)N(C)C)c1	MBD2 DNA inh 20 | UHRF1 ctr MBD2 inactive | MBD2 confirm inactive
O=C(CCS(=O)(=O)c1cc2c(cc1Cl)NC(=O)CO2)NCCc1ccccc1	MBD2 DNA inh 31 | UHRF1 ctr MBD2 inactive | MBD2 confirm inactive
CN1CCC(N2CCN(C3CN(Cc4cn(Cc5cccc(C(F)(F)F)c5)nn4)S(=O)(=O)C3)CC2)CC1 (stereo not drawn)	MBD2 DNA inh 14.5, UHRF1 binding 22.7 | UHRF1 ctr MBD2 inactive | MBD2 confirm inactive
CCC(=O)c1ccc(OCC(=O)OC(C)C(=O)NCc2ccc3c(c2)OCO3)cc1 (stereo not drawn)	MBD2 DNA inh 79 | UHRF1 ctr MBD2 inactive | MBD2 confirm inactive
O=C(CN(CCc1ccccc1)S(=O)(=O)c1ccccc1)N1CCOCC1	none
CC1Sc2ccccc2N(Cc2ccc(OC(F)(F)F)cc2)C1=O (stereo not drawn)	MBD2 DNA inh 26 | UHRF1 ctr MBD2 inactive | MBD2 confirm inactive
O=C1c2cccc(NCCNCCO)c2C(=O)c2cccc(NCCNCCO)c21	MBD2 DNA inh 107, UHRF1 binding 93 | UHRF1 ctr MBD2 93 | MBD2 confirm 108
O=S1(=O)CC(N2CCN(CCO)CC2)CN1Cc1cn(Cc2ccc(C(F)(F)F)cc2)nn1 (stereo not drawn)	MBD2 DNA inh 14.2 | UHRF1 ctr MBD2 inactive | MBD2 confirm inactive
COc1ccc(C(C)=O)cc1COC(=O)c1ccc2c(c1)OCCO2	none
COCCCN1CCc2[nH]c(=S)[nH]c(=O)c2C1	none
OCC1(CCOc2ccccc2)CCN(CCCn2cccn2)CC1	MBD2 DNA inh 13 | UHRF1 ctr MBD2 inactive | MBD2 confirm inactive
c1ccc2c(c1)C1=NCCN1c1ccccc1-2	MBD2 DNA inh 26 | UHRF1 ctr MBD2 inactive | MBD2 confirm 39
CCCc1nc2c(C)cc(Br)cn2c1Cc1ccccc1	MBD2 DNA inh 13.5, UHRF1 binding 21.8 | UHRF1 ctr MBD2 inactive | MBD2 confirm inactive
COc1cc(OC)nc(Oc2ccccc2/C=N/O)n1	MBD2 DNA inh 14.9 | UHRF1 ctr MBD2 inactive | MBD2 confirm inactive
CCCC1=[N+](CC(=O)c2ccccc2)CCn2cccc21	none
Cc1ccc2nc(Cl)c3cc(C(=O)NCCCN4CCCC4)sc3c2c1	MBD2 DNA inh 15 | UHRF1 ctr MBD2 inactive | MBD2 confirm 16
Cc1oc2ccc(O)cc2c1C(=O)c1ccc(Br)cc1	MBD2 DNA inh 16 | UHRF1 ctr MBD2 inactive | MBD2 confirm inactive
CC(C)C[C@H]1CN(CCCC[C@@H]2CNC(=O)C(=O)N2Cc2ccccc2)C(=O)C(=O)N1CC1CCCCC1	none
